Source: ChEMBL document CHEMBL1143012, “Synthesis and pharmacological in vitro and in vivo evaluations of novel triazole derivatives as ligands of the ghrelin receptor. 1” (J Med Chem, 2007)
pEC50, pIC50: −log10 of the molar value.

What was measured:
[1] = target: T1, Growth hormone secretagogue receptor type 1 (Homo sapiens, UniProt Q92847); assay: Activity at human GHS1a receptor expressed in CHO cells assessed as intracellular calcium mobilization relative to 0.1 uM ghrelin; type: functional, cell-based
[2] = target: T1, Growth hormone secretagogue receptor type 1; assay: Displacement of [125I-His9]ghrelin from human GHS1a receptor expressed in LLC PK1 cells; type: cell-based
How it was run: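 Membranes from LLC PK-1 cells transiently electroporated with hGHS-R1a (harvested about 48 h), 10 µg protein, incubated 60 min at 25 °C with 60 pM 125I-His9-ghrelin in Tris pH 7.3/MgCl2/EDTA/bacitracin buffer. Filtered, washed, gamma counted; nonspecific binding with 10 µM ghrelin. Triplicates, at least three experiments.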

[3] = target: T1, Growth hormone secretagogue receptor type 1; assay: Agonist activity at human GHS1a receptor expressed in CHO cells assessed as induction of intracellular calcium mobilization; type: functional, cell-based
How it was run: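 CHO cells transiently expressing hGHS-R1a via electroporation, Fluo-4AM loaded (1 µM, 1 h, 37 °C), calcium fluorescence read 60 s at ex 485/em 525 nm. EC50 from agonist dose-response curves, response as percentage of maximal signal from 10 µM ghrelin; triplicates, means of at least three experiments.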

Rattus norvegicus [4] = assay: Stimulation of cumulative food intake in Sprague-Dawley rat at 160 ug/kg, sc at 6 hrs relative to 80 ug/kg hexarelin; type: functional
How it was run: (§1)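 Male Sprague-Dawley rats (125-150 g), singly housed and trained, given compound sc alone (cumulative food intake as g/100 g body weight, weighed hourly to 6 h); percentage variation calculated as (compound minus hexarelin 80 µg/kg intake)/hexarelin intake at 6 h. Mean ± SEM, ANOVA with Dunnett's test.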

Rattus norvegicus [5] = assay: Stimulation of cumulative food intake per 100 g body weight in Sprague-Dawley rat at 160 ug/kg, sc at 6 hrs; type: functional; how it was run: as §1

T1 sequence (Q92847 whole entry): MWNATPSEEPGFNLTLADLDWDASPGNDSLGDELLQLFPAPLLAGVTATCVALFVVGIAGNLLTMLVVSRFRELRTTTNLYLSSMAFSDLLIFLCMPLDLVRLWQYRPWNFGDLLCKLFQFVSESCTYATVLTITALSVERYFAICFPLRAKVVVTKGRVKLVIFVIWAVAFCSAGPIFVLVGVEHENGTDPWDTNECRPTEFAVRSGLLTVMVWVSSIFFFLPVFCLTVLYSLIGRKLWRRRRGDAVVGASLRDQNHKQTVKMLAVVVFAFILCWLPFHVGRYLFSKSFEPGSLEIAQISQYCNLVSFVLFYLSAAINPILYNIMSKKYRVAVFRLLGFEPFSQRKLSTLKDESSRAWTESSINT

Structure (SMILES) | Activity [1] [%] | pIC50 [2] | Activity ([3]; filed as partial agonist) | pEC50 [3] | Activity (Rattus norvegicus [4]) [%] | Activity (Rattus norvegicus [5]) [g] | Activity ([3]; filed as agonist)
CC(C)(N)C(=O)N[C@H](Cc1c[nH]c2ccccc12)c1nnc(CCc2ccccc2)n1Cc1ccccn1 | 59 | < 6.00 | Partial agonist |  |  |  | 
Cn1c(CCc2c[nH]c3ccccc23)nnc1[C@@H](Cc1c[nH]c2ccccc12)NC(=O)C(C)(C)N |  | 6.24 |  |  |  |  | 
CC(C)(N)C(=O)N[C@H](Cc1c[nH]c2ccccc12)c1nnc(CCc2c[nH]c3ccccc23)n1Cc1ccc(F)cc1 | 59 |  |  | 6.68 |  |  | 
COc1cccc(Cn2c(CCc3c[nH]c4ccccc34)nnc2[C@@H](Cc2c[nH]c3ccccc23)NC(=O)C(C)(C)N)c1 | 63 |  |  | 8.40 |  |  | 
CC(C)(N)C(=O)N[C@H](Cc1c[nH]c2ccccc12)c1nnc(CCCc2c[nH]c3ccccc23)n1Cc1ccc(Br)cc1 | 25 |  | Partial agonist |  |  |  | 
CC(C)(N)C(=O)N[C@H](Cc1c[nH]c2ccccc12)c1nnc(CCc2ccccc2)n1Cc1ccco1 | 97 | 6.38 |  | 7.64 |  |  | 
COc1cc(Cn2c(Cc3ccccc3)nnc2[C@@H](Cc2c[nH]c3ccccc23)NC(=O)C(C)(C)N)cc(OC)c1 | 29 | 6.96 | Partial agonist |  |  |  | 
Cc1ccc(Cn2c(CCc3c[nH]c4ccccc34)nnc2[C@@H](Cc2c[nH]c3ccccc23)NC(=O)C(C)(C)N)cc1 | 69 |  |  | 6.20 | -49 | 0.3 | 
CC(C)(N)C(=O)N[C@H](Cc1c[nH]c2ccccc12)c1nnc(Cc2ccccc2)n1Cc1ccc(Cl)c(Cl)c1 | 64 | 6.28 | Partial agonist |  |  |  | 
CC(C)(N)C(=O)N[C@H](Cc1c[nH]c2ccccc12)c1nnc(CCc2c[nH]c3ccccc23)n1CCc1ccccc1 | 25 | 7.10 | Partial agonist |  |  |  | 
CC(C)(N)C(=O)N[C@H](Cc1c[nH]c2ccccc12)c1nncn1CCc1c[nH]c2ccccc12 |  | 6.07 |  |  |  |  | 
CC(C)(N)C(=O)N[C@H](Cc1c[nH]c2ccccc12)c1nnc(CCc2c[nH]c3ccccc23)n1Cc1ccccc1 |  | 7.82 |  | 7.19 | -4 | 0.02 | 
CC(C)(N)C(=O)N[C@H](Cc1c[nH]c2ccccc12)c1nnc(Cc2ccccc2)n1Cc1ccc(F)cc1 | 60 |  | Partial agonist |  |  |  | 
COc1cccc(Cn2c(CCc3ccccc3)nnc2[C@@H](Cc2c[nH]c3ccccc23)NC(=O)C(C)(C)N)c1 | 82 |  |  | 7.35 | -37 | 0.01 | 
CC(C)(N)C(=O)N[C@H](Cc1c[nH]c2ccccc12)c1nnc(CCc2ccccc2)n1CCc1ccccc1 | 63 | 6.51 | Partial agonist |  |  |  | 
CC(C)(N)C(=O)N[C@H](Cc1c[nH]c2ccccc12)c1nnc(Cc2ccccc2)n1Cc1ccc(Br)cc1 | 16 | 6.36 | Partial agonist |  |  |  | 
CC(C)(N)C(=O)N[C@H](Cc1c[nH]c2ccccc12)c1nnc(Cc2ccccc2)n1Cc1ccccc1 | 44 | 6.30 | Partial agonist |  |  |  | 
CC(C)(N)C(=O)N[C@H](Cc1c[nH]c2ccccc12)c1nnc(CCc2ccccc2)n1Cc1ccc([N+](=O)[O-])cc1 | 10 | < 6.00 |  |  |  |  | 
CC(C)(N)C(=O)N[C@H](Cc1c[nH]c2ccccc12)c1nnc(CCc2ccccc2)n1Cc1ccc(Cl)c(Cl)c1 | 53 | 6.19 | Partial agonist |  |  |  | 
COc1ccc(Cn2c(CCc3c[nH]c4ccccc34)nnc2[C@@H](Cc2c[nH]c3ccccc23)NC(=O)C(C)(C)N)cc1 | 0 |  |  |  | -31 | 0.06 | 
COc1ccc(Cn2c(CCCc3c[nH]c4ccccc34)nnc2[C@@H](Cc2c[nH]c3ccccc23)NC(=O)C(C)(C)N)c(OC)c1 | 27 | 6.12 | Partial agonist |  |  |  | 
CC(C)(N)C(=O)N[C@H](Cc1c[nH]c2ccccc12)c1nnc(CCc2c[nH]c3ccccc23)n1CC(c1ccccc1)c1ccccc1 | 62 | 6.19 | Partial agonist |  |  |  | 
Cn1c(Cc2c[nH]c3ccccc23)nnc1[C@@H](Cc1c[nH]c2ccccc12)NC(=O)C(C)(C)N |  | 5.77 |  |  |  |  | 
CCCCCCn1c(Cc2ccccc2)nnc1[C@@H](Cc1c[nH]c2ccccc12)NC(=O)C(C)(C)N | 67 | 6.33 | Partial agonist |  |  |  | 
CCCCCCn1c(CCCc2c[nH]c3ccccc23)nnc1[C@@H](Cc1c[nH]c2ccccc12)NC(=O)C(C)(C)N | 32 |  | Partial agonist |  |  |  | 

Structure (SMILES) | Activity [1] [%] | pIC50 [2] | Activity ([3]; filed as partial agonist) | pEC50 [3] | Activity (Rattus norvegicus [4]) [%] | Activity (Rattus norvegicus [5]) [g] | Activity ([3]; filed as agonist)
CC(C)(N)C(=O)N[C@H](Cc1c[nH]c2ccccc12)c1nnc(CCc2ccccc2)n1Cc1cccs1 | 91 | 6.24 |  |  |  |  | Agonist
Cc1ccc(Cn2c(Cc3ccccc3)nnc2[C@@H](Cc2c[nH]c3ccccc23)NC(=O)C(C)(C)N)cc1 | 28 | 6.08 | Partial agonist |  |  |  | 
CC(C)(N)C(=O)N[C@H](Cc1c[nH]c2ccccc12)c1nnc(CCc2ccccc2)n1Cc1ccc(F)cc1 | 20 | 6.40 | Partial agonist |  |  |  | 
CC(C)(N)C(=O)N[C@H](Cc1c[nH]c2ccccc12)c1nnc(Cc2ccccc2)n1CCc1ccccc1 | 85 | < 6.00 | Partial agonist |  |  |  | 
CC(C)(N)C(=O)N[C@H](Cc1c[nH]c2ccccc12)c1nnc(Cc2ccccc2)n1Cc1cccc2ccccc12 | 78 |  | Partial agonist |  |  |  | 
COc1cccc(Cn2c(Cc3ccccc3)nnc2[C@@H](Cc2c[nH]c3ccccc23)NC(=O)C(C)(C)N)c1 | 50 |  | Partial agonist |  |  |  | 
CC(C)(N)C(=O)N[C@H](Cc1c[nH]c2ccccc12)c1nnc(CCc2c[nH]c3ccccc23)n1Cc1ccc(Br)cc1 | 27 | 7.00 | Partial agonist |  |  |  | 
CC(C)(N)C(=O)N[C@H](Cc1c[nH]c2ccccc12)c1nnc(Cc2ccccc2)n1CCc1c[nH]c2ccccc12 | 95 | 6.15 |  |  |  |  | Agonist
COc1ccccc1Cn1c(CCc2ccccc2)nnc1[C@@H](Cc1c[nH]c2ccccc12)NC(=O)C(C)(C)N | 80 |  |  | 7.01 | -57 | 0.29 | 
CC(C)(N)C(=O)N[C@H](Cc1c[nH]c2ccccc12)c1nnc(CCCc2c[nH]c3ccccc23)n1Cc1cccc2ccccc12 | 62 | 6.85 | Partial agonist |  |  |  | 
CCc1ccc(Cn2c(CCc3ccccc3)nnc2[C@@H](Cc2c[nH]c3ccccc23)NC(=O)C(C)(C)N)cc1 | 26 |  |  | 7.96 |  |  | 
CC(C)(N)C(=O)N[C@H](Cc1c[nH]c2ccccc12)c1nnc(Cc2c[nH]c3ccccc23)[nH]1 |  | 5.66 |  |  |  |  | 
Cc1ccc(Cn2c(CCc3ccccc3)nnc2[C@@H](Cc2c[nH]c3ccccc23)NC(=O)C(C)(C)N)cc1 | 19 | 6.85 | Partial agonist |  |  |  | 
COc1ccc(CCn2c(CCc3ccccc3)nnc2[C@@H](Cc2c[nH]c3ccccc23)NC(=O)C(C)(C)N)cc1 | 82 | 6.26 | Partial agonist |  |  |  | 
CC(C)(N)C(=O)N[C@H](Cc1c[nH]c2ccccc12)c1nnc(Cc2c[nH]c3ccccc23)n1CCc1ccccc1 | 88 | 6.52 | Partial agonist |  |  |  | 
CCCCCCn1c(CCc2c[nH]c3ccccc23)nnc1[C@@H](Cc1c[nH]c2ccccc12)NC(=O)C(C)(C)N | 62 | 6.71 | Partial agonist |  |  |  | 
COc1ccc(Cn2c(Cc3c[nH]c4ccccc34)nnc2[C@@H](Cc2c[nH]c3ccccc23)NC(=O)C(C)(C)N)c(OC)c1 |  | 6.00 |  |  |  |  | 
CC(C)(N)C(=O)N[C@H](Cc1c[nH]c2ccccc12)c1nnc(Cc2ccccc2)n1Cc1ccccn1 | 78 | < 6.00 | Partial agonist |  |  |  | 
CC(C)(N)C(=O)N[C@H](Cc1c[nH]c2ccccc12)c1nnc(CCc2c[nH]c3ccccc23)n1-c1ccccc1 | 91 |  |  | 7.39 |  |  | 
COc1cc(Cn2c(CCc3c[nH]c4ccccc34)nnc2[C@@H](Cc2c[nH]c3ccccc23)NC(=O)C(C)(C)N)cc(OC)c1 | 22 | 6.82 | Partial agonist |  |  |  | 
CC(C)(N)C(=O)N[C@H](Cc1c[nH]c2ccccc12)c1nnc(CCc2c[nH]c3ccccc23)n1Cc1cccc2ccccc12 | 54 |  | Partial agonist |  |  |  | 
COc1cccc(Cn2c(CCCc3c[nH]c4ccccc34)nnc2[C@@H](Cc2c[nH]c3ccccc23)NC(=O)C(C)(C)N)c1 | 66 | 7.66 |  | 7.74 |  |  | 
CC(C)(N)C(=O)N[C@H](Cc1c[nH]c2ccccc12)c1nnc(CCc2ccccc2)n1Cc1cccc2ccccc12 | 40 | 6.89 | Partial agonist |  |  |  | 
CC(C)(N)C(=O)N[C@H](Cc1c[nH]c2ccccc12)c1nnc(Cc2ccccc2)n1CC(c1ccccc1)c1ccccc1 | 60 | < 6.00 | Partial agonist |  |  |  | 
